# An excerpt weighted towards active compounds, which were near 1.8% of everything screened.
# NR2E3 ag-1: NR2E3 (human) agonism | GST-NR2E3/biotin-RetCOR TR-FRET, 1536-well | inhibition of corepressor binding, % at 4.78 µM | Q9Y5X4 | hit rate 0.12% among 320,000;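 active means percent inhibition above the cutoff of mean plus 3 SD of all tested compounds, set per screening campaign, cut at about 20% in these data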;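 further: 0% = DMSO wells and 100% = biotin wells as full block of FRET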
# Target sequence (Q9Y5X4 whole entry, looked up): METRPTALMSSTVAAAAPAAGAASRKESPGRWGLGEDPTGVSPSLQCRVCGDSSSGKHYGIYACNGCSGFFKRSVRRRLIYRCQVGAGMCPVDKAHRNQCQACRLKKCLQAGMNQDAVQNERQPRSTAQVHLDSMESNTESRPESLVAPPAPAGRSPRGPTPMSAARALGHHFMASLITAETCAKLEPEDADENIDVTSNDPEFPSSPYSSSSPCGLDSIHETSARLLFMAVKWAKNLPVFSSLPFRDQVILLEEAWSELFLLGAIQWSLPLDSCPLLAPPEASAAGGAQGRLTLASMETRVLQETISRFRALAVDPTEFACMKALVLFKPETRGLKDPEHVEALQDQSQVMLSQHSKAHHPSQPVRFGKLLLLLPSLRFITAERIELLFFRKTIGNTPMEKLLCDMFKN
#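 Test system: GST-NR2E3 and biotin-RetCOR proteins | Quantity: 1.35 nM GST-tagged NR2E3 final | Medium: Tris pH 7.5 | Also added: 7 nM biotin-RetCOR | Dosing: Compound at 4.8 µM, single dose | Timing: 5 h at 4 °C | Detection: Time-resolved FRET | Read-out basis: Percent inhibition | Benchmarks: Biotin wells as high control, 0.6% DMSO wells as low control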
# Gli-Sufu block: blocks Gli-Sufu signaling in a luciferase reporter | Sufu-KO-LIGHT fibroblasts, Gli luciferase reporter luminescence | inhibition, % at 5 µM | hit rate 0.74% among 340,000;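 active means inhibition above about 55%, limit read from the data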;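 further: 0% = DMSO-treated cells and 100% = wells with medium but no cells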
# 697 NFkB inh: inhibitors of the PMA/ionomycin-induced NF-kB reporter in 697 B cells | hit rate 0.33% among 330,000 | inhibition, % at 4 µM | AID 435022 | 697 B-cell NF-kB luciferase reporter, 16 h; in the data active means inhibition above about 35%
# GalR3 antag: antagonists of human GalR3 | O60755 | HEK293 GalR3-CNG cAMP membrane potential fluorescence; galR3 body fused to GalR1 C-terminus | inhibition, % at 3 µM | hit rate 0.44% among 360,000;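 active means inhibition above the screen-wide average plus 3 SD, cut at about 13% in these data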;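 further: forskolin and galanin both at EC90 stimulate the cells; cAMP rise reported by CNG channel membrane potential dye signal; 0% = forskolin plus galanin with DMSO and 100% = forskolin alone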
# Target sequence (O60755 1-299 limits assumed): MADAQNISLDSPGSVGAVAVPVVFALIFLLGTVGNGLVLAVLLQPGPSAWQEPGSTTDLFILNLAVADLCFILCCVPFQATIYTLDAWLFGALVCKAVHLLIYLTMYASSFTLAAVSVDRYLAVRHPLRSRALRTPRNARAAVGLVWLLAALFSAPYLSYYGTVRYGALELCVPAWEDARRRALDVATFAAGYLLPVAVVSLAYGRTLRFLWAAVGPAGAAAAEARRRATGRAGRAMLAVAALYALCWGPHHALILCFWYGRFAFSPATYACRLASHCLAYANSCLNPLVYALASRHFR
# Jurkat NFkB inh: inhibitors of the PMA/ionomycin-induced NF-kB reporter in Jurkat cells. inhibition, % at 4 µM. AID 435003. PMA/ionomycin-induced NF-kB luciferase reporter, luminescence. hit rate 0.53% among 330,000; in the data active means inhibition above about 50%
# NR2E3 ag-2: human photoreceptor-specific nuclear receptor agonism; Q9Y5X4; AID 602229; inhibition of corepressor binding, % at 3.98 µM; hit rate 0.35% among 360,000; CHO-S Gal4-NCOR/VP16-NR2E3 two-hybrid, luciferase;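 active means inhibition above the mean of all tested compounds plus 3 SD, cut at about 70% in these data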;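 further: 0% = DMSO with NR2E3 transfected cells and 100% = cells lacking NR2E3 construct; higher means lower luciferase signal from less NR2E3 corepressor binding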
# Jurkat NFkB conf: lowers PMA/ionomycin-induced NF-kB signal in Jurkat cells; shares compounds with Jurkat NFkB inh; Jurkat NF-kB luciferase, 16 h; inhibition, % at 4 µM; hit rate 27% among 2,700;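 active means inhibition reaching about 45% at 4 µM in either replicate, limit read from the data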;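 further: plate controls were PMA/ionomycin stimulated DMSO wells for no effect and unstimulated DMSO wells for full effect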
# Numbers without * were called inactive; · = no result shown.
SMILES,NR2E3 ag-1,Gli-Sufu block,697 NFkB inh,GalR3 antag,Jurkat NFkB inh,NR2E3 ag-2,Jurkat NFkB conf
COc1ccccc1-c1nc(-c2ccc(Br)o2)no1,-1.5,-32.4,-216.3,8.2,-175.0,-182.3,-110.2
COc1cccc(NC(=O)C(=S)NC2CCCCC2)c1,-0.2,-120.9,-164.3,-0.4,-219.8,-193.2,-91.0
O=C(NCc1ccccc1)[C@H]1CCCN1C(=O)[C@H]1CCCN1C(=O)c1cccc2ccccc12,·,·,·,-5.5,·,·,·
Cn1cnnc1Sc1ccc(C(=O)OCC(=O)NCC(F)(F)F)cc1[N+](=O)[O-],-2.5,-0.5,17.6,-2.5,-0.1,7.6,·
COc1ccc(-c2noc(=O)n2Cc2ccc(C#N)cc2)cc1,·,-1.7,13.1,6.4,14.9,-9.7,·
Cc1cc(N2CCN(C(c3ccccc3)c3ccccc3)CC2)n2ncnc2n1,3.7,7.6,-19.1,-3.8,-5.6,-23.6,·
COC(=O)[C@]12C[C@H](CC(=O)NCC3CCCCC3)C(=O)N(Cc3ccccc3)C1=C[C@H](C1CCCC1)O[C@@H]2C,·,·,·,-5.4,·,·,·
COc1cccc(CNS(=O)(=O)c2ccc3c(c2)CCN3C(=O)C2CC2)c1,-1.2,2.4,-9.3,-5.3,-11.1,-2.9,·
O=C(c1cc(-c2ccc(Cl)cc2)on1)N1CCCCCC1,2.3,-103.3,-141.5,-8.3,-169.3,-123.0,-156.6
Cc1ccnc(NC(=O)CNC(=O)c2sc3ccccc3c2Cl)c1,8.1,-24.1,-71.5,-0.9,-113.6,-56.0,·
COc1ccc(-c2nc3cc([N+](=O)[O-])ccc3o2)cc1,1.8,-112.3,-245.6,-3.9,-170.1,-118.8,-122.0
Cc1nc2ccc(C(=O)N3c4ccccc4CC3C)cc2s1 (configuration not stated),1.5,2.9,-74.7,-7.0,55.0*,-31.1,13.5
CS(=O)(=O)c1ccc(OCCCN2CCC(C(O)(c3ccccc3)c3ccccc3)CC2)cc1,·,·,·,-5.0,·,·,·
CCOC(=O)c1ccc(Nc2nc(N)c3cc(OC)c(OC)cc3n2)cc1,-0.9,-3.0,30.2,·,74.0*,-4.6,89.7*
CCC1CCCCN1CCCNC(=O)C1CCN(Cc2nc(-c3ccc(Cl)cc3)oc2C)CC1 (configuration not stated),-0.7,13.3,7.1,·,55.6*,-21.6,-4.5
COc1ccccc1NC(=O)c1cnc(Nc2ccccc2OC)c2ccccc12,0.6,0.5,-55.6,3.1,59.4*,-45.1,41.0
O=C(Cn1cc(COC(=O)c2c3ccccc3cc3ccccc23)nn1)c1ccc(O)cc1,·,·,·,4.6,·,·,·
CCOC(=O)C(C)Oc1cccc2c(=O)n(CC(=O)NCc3ccco3)ccc12 (configuration not stated),3.8,29.6,-14.0,·,56.5*,4.0,43.4
CCc1ccc(/C=N/NC(=O)c2cc(-c3ccccc3OC)nc3ccccc23)s1,1.7,2.1,-3.0,4.2,-8.7,-5.0,·
CC(C)(C)c1ccc(-c2nc3cc(N)ccc3o2)cc1,-0.7,-35.5,-237.1,-6.0,-190.4,-38.8,12.0
COc1ccc(CCNC(=O)c2ccc3c(c2)OCCO3)cc1,2.7,-45.7,-28.1,-5.6,-33.5,-69.8,·
COC(=O)c1c(NC(=O)COc2ncnc3ccccc23)sc(C)c1C,-1.4,-26.0,-32.4,1.2,4.5,5.7,·
Cc1ccc(C(=O)Nc2cccc(C(F)(F)F)c2)cc1NC(=O)c1c[nH]c2cc(C(F)(F)F)ccc2c1=O,·,-7.8,-24.7,-1.7,-7.9,-1.8,·
Cc1ccccc1NC(=O)NCCc1c[nH]c2ccccc12,-2.5,-13.2,18.2,-7.5,15.7,0.0,·
Cc1cc(C(=O)CN2C(=O)c3ccccc3S2(=O)=O)c(C)n1-c1ccccc1,3.0,14.8,-33.6,-2.9,65.9*,-27.9,-0.9
SMILES,NR2E3 ag-1,Gli-Sufu block,697 NFkB inh,GalR3 antag,Jurkat NFkB inh,NR2E3 ag-2,Jurkat NFkB conf
Cc1ccc(OCC(=O)Nc2ccc(S(=O)(=O)N3CCOCC3)cc2)c(Br)c1,1.8,-8.6,5.3,-0.4,-0.6,-5.6,·
CC(OC(=O)c1ccc2c(c1)OCCO2)C(=O)c1ccccc1 (configuration not stated),3.7,-116.7,-191.5,-0.5,-152.2,-121.3,-121.7
CC1(C)Cc2nc3sc4c(=O)n(CC(=O)NCc5ccco5)cnc4c3cc2CO1,-0.7,-25.6,-21.3,-5.0,50.1*,-30.2,3.6
CCOc1ccccc1CN1CCN(Cc2cc(=O)c3ccccc3[nH]2)CC1CCO (configuration not stated),2.5,13.1,-12.7,-2.7,50.9*,-23.1,17.3
CCCCNC(=O)C[C@H]1C[C@@]2(C(=O)OC)C(=C[C@H](C3CCCC3)O[C@@H]2C)N(Cc2ccccc2)C1=O,·,·,·,-5.3,·,·,·
Cc1cccc(N2CCN(C(=O)c3ccc(S(=O)(=O)N(C)c4ccccc4)cc3)CC2)c1C,·,-3.5,-39.2,-6.1,57.8*,20.3,40.3
COc1ccc(C)cc1NC(=O)CSc1ccc(-c2ccccn2)nn1,-0.8,12.4,-5.2,-0.5,53.0*,22.8,20.1
O=C(NC1CCCCCC1)c1ccc(CS(=O)(=O)Cc2ccccc2F)o1,-3.6,-1.3,-2.8,-8.0,14.7,12.6,·
Nc1ccc(C#Cc2ccccc2)cc1,-0.7,-46.4,-20.1,-4.2,-37.5,-66.8,·
Cc1ccnc(NC(=O)c2cc3cc(F)ccc3s2)c1,3.8,-134.5,-171.7,-1.4,-168.6,-151.0,-119.1
O=C(c1ccc(CS(=O)c2cccc(Cl)c2)o1)N1CCN(c2ccccn2)CC1 (configuration not stated),4.0,-0.5,-24.8,3.5,37.0,-11.0,·
COC(=O)c1cc2c(c3c4cc(C)ccc4n(S(=O)(=O)c4ccc(C)cc4)c13)C(=O)N(Cc1ccc(N(C)C)cc1)C2,·,·,·,-6.0,·,·,·
COc1ccc2[nH]c3c(N4CCC(O)(c5cccc(C(F)(F)F)c5)CC4)ncnc3c2c1,-1.2,25.0,0.4,4.1,50.8*,-0.9,23.1
COc1ccc2[nH]c3c(C)c4ccncc4c(C)c3c2c1,-7.3,-26.9,-141.6,1.4,52.0*,-4.3,3.6
Cc1c(C)c2ccc(OCC(=O)Nc3ccccn3)c(C)c2oc1=O,-2.6,51.1,8.9,-6.9,91.0*,-13.7,93.6*
COc1ccc(C(C)=O)cc1COc1cccnc1[N+](=O)[O-],4.0,22.2,-17.6,-8.1,54.5*,-42.5,1.3
O=C(N[C@H](C(=O)N1CCC[C@H]1C(=O)NC1CCCC1)C1CCCCC1)c1ccc(Cl)cc1Cl,·,·,·,-8.1,·,·,·
COc1cccc(NC(=O)c2cc3ccccc3o/c2=N\O)c1,0.6,-93.7,-129.0,-4.3,-159.1,-135.8,-129.6
NC(=O)c1c(N)[nH]c(C(=O)c2ccccc2)c1-c1ccc2ccccc2c1,·,·,·,-1.6,·,·,·
CC(=O)Nc1ccc(NC(=O)c2ccc(-c3c(C)noc3C)c3ccoc23)cc1,·,·,·,-5.2,·,-10.2,·
O=[N+]([O-])c1ccc(Cl)c(S(=O)(=O)NCCc2ccccn2)c1,·,8.4,11.4,-7.9,-165.7,-25.8,18.6
CCCC[n+]1ccn(-c2nc3c([N+](=O)[O-])cccc3n2C)c1,·,2.6,-18.1,5.0,-18.2,-8.8,·
